“Also recorded” adds a separate entry of the source. Like-named read-outs stand apart in the source and are kept apart here. Blank lines part the entries; values can stand above or below the molecule they belong to.
How the values were obtained:
S1PR2-5 = details: read-out: IC50, nM S1PR2-5; binding affinity reported previously; cited from earlier work
S1PR1 [1] = details: read-out: IC50, nM S1PR1; binding affinity reported previously; cited from earlier work
S1PR1 [2] = molecular target: S1PR1 (Rattus norvegicus, UniProt P48303); format: in vivo; details: for Average uptake: 10–60 min post injection; for 2TCM VT: image-derived input function
In short: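 EAE and sham rats (n=3–4 per group per tracer) were held under 1.5–2% isoflurane/oxygen, centered on T13. After CT, each received a 15–22 MBq i.v. bolus, followed by 60-min dynamic list-mode PET. Lumbar spinal cord and bilateral carotid ROIs on co-registered PET/CT gave %ID/g TACs. Mean 10–60 min uptake and 2TCM VT (carotid image-derived input) were compared by two-tailed t-test (P<0.05).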

[3] = HPLC radiometabolite analysis of rat plasma and brain; format: in vivo; details: for level of the lipophilic radiometabolite / level of the polar radiometabolite / percentage of the parent compound: rat plasma
In short: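 Adult male Sprague Dawley rats were given ~37 MBq tracer i.v. At set times post-injection they were killed by terminal exsanguination under surgical-plane anesthesia. Heparinized left-ventricle blood was spun to plasma, solvent-deproteinated and re-centrifuged. Whole brain was homogenized in cold PBS, then solvent-extracted, deproteinated and centrifuged. Supernatants ran on C18 HPLC with acetonitrile/0.1 M ammonium formate pH 4.5 (70/30) at 0.76 mL/min. Radioactive peaks were expressed as percentages.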

[4] = rat brain homogenate, 5 min p.i.
[5] = rat brain homogenate, 15 min p.i.
[6] = rat brain homogenate, 40 min p.i.
[7] = rat brain homogenate, 60 min p.i.

Sequence of S1PR1 (Rattus norvegicus, UniProt P48303) (P48303 whole entry): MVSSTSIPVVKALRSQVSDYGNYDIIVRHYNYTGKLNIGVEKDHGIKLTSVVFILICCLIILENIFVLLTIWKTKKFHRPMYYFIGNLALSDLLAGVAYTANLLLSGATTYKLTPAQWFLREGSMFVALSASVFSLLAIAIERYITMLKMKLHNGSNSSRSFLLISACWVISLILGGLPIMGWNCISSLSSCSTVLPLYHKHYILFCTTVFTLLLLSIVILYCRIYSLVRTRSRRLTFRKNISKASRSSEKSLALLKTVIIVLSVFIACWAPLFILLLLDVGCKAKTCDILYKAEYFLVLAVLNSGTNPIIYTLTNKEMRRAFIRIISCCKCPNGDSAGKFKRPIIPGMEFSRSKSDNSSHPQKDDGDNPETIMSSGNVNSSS

SMILES: OCCOCc1ccc(-c2noc(-c3ccc(OCCF)c(C(F)(F)F)c3)n2)cc1 [TZ4877]
IC50 (S1PR2-5): > 1000 nM
IC50 (S1PR1 [1]): 14.01 ± 0.04 nM

Average uptake (S1PR1 [2]; EAE rat lumbar spinal cord): 1.42 ± 0.14 %ID/g
2TCM VT (S1PR1 [2]; EAE rat lumbar spinal cord): 2.18 ± 0.20 mL/cc
2TCM VT Increase, % (S1PR1 [2]; EAE vs sham): 21.11%
Average uptake Increase, % (S1PR1 [2]; EAE vs sham rat lumbar spinal cord, listed as 18F-TZ4877): 29.09%
bone uptake/defluorination (S1PR1 [2]; PET images without CT co-registration, rat): no obvious bone uptake/defluorination
initial tracer uptake at 20 min (S1PR1 [2]; rat spinal cord, 20 min): ~ 1.5 %ID/g
tracer uptake / retention at 60 min (S1PR1 [2]; rat spinal cord, 60 min): > 1.0 %ID/g
Average uptake (S1PR1 [2]; sham rat lumbar spinal cord, listed as 18F-TZ4877): 1.10 ± 0.06 %ID/g
2TCM VT (S1PR1 [2]; sham rat lumbar spinal cord): 1.80 ± 0.20 mL/cc
hydrophilic radiometabolite [3, 4]: 6%
parent tracer percentage [3, 4]: 78%
hydrophilic radiometabolite [3, 5]: 2%
parent tracer percentage [3, 5]: 89%
hydrophilic radiometabolite [3, 6]: 10%
parent tracer percentage [3, 6]: 65%
hydrophilic radiometabolite [3, 7]: 14%
parent tracer percentage [3, 7]: 68%
level of the lipophilic radiometabolite ([3]; 5 min p.i.): 14%
level of the polar radiometabolite ([3]; 5 min p.i.): 7%
percentage of the parent compound ([3]; 5 min p.i.): 75%
level of the lipophilic radiometabolite ([3]; 15 min p.i.): 21%
level of the polar radiometabolite ([3]; 15 min p.i.): 6%
percentage of the parent compound ([3]; 15 min p.i.): 68%
level of the lipophilic radiometabolite ([3]; 40 min p.i.): 26%
level of the polar radiometabolite ([3]; 40 min p.i.): 5%
percentage of the parent compound ([3]; 40 min p.i.): 66%
level of the lipophilic radiometabolite ([3]; 60 min p.i.): 41%
level of the polar radiometabolite ([3]; 60 min p.i.): 5%
percentage of the parent compound ([3]; 60 min p.i.): 51%
SMILES: OCCOCc1ccc(-c2noc(-c3ccc(OCC[18F])c(C(F)(F)F)c3)n2)cc1 [TZ4877]
lipophilic radiometabolite in brain ([3]; rat brain homogenate, listed as 18F-TZ4877): No lipophilic radioactive peak was detected; also recorded: not detected

From publication PMC7679043 (Molecular imaging and biology, 2020)
